What all share (format): functional
Test [1] concerns Mycobacterium tuberculosis. As to the kind of experiment: Antibacterial activity against streptomycin-resistant Mycobacterium tuberculosis after 7 days by microplate alamar blue assay. Conditions: 168 h.
The test system of test [2] is Mycobacterium tuberculosis. Put plainly: Antibacterial activity against kanamycin-resistant Mycobacterium tuberculosis after 7 days by microplate alamar blue assay. The following applies: 168 h. An outline of the steps: (§1)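 Microplate alamar blue assay in 7H12 medium against M. tuberculosis H37Rv ATCC 27294 and against rifampicin-, isoniazid-, streptomycin- and kanamycin-resistant Mtb strains. Bacteria were incubated with test samples for 7 days, then fluorescence was read. MIC is the lowest concentration giving at least a 90% fluorescence reduction relative to untreated controls.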
Background: Alamar Blue is a resazurin reagent that responds to reducing activity.

Test [3] concerns Mycobacterium tuberculosis. Put plainly: Antibacterial activity against rifampicin-resistant Mycobacterium tuberculosis after 7 days by microplate alamar blue assay. The following applies: 168 h.
Test [4] concerns Mycobacterium tuberculosis. As to the kind of experiment: Antibacterial activity against isoniazid-resistant Mycobacterium tuberculosis after 7 days by microplate alamar blue assay. The following applies: 168 h. An outline of the steps:
as §1

The subject of test [5] is Mycobacterium tuberculosis. Put plainly: Antibacterial activity against clofazimine-resistant Mycobacterium tuberculosis after 7 days by microplate alamar blue assay. Conditions: 168 h.
Test [6] relates to Mycobacterium tuberculosis. Put plainly: Antibacterial activity against multidrug-resistant Mycobacterium tuberculosis H37Rv carrying luxAB incubated for 10 days under low oxygen followed by 28 hrs normoxic recovery by low-oxygen-recovery assay. The procedure, abridged:
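Low-oxygen-recovery assay using low-oxygen-adapted M. tuberculosis H37Rv luxAB, which carries a luciferase reporter, in 7H12 medium in microplate format. Cultures were incubated 10 days under low oxygen, then given 28 h of normoxic recovery before luminescence was read. MIC is the lowest concentration giving at least a 90% luminescence reduction relative to untreated controls.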

Test [7] has as its system Mycobacterium tuberculosis. Put plainly: Antibacterial activity against multidrug-resistant Mycobacterium tuberculosis H37Rv carrying luxAB at 128 uM incubated for 10 days under low oxygen followed by 28 hrs normoxic recovery by low-oxygen-recovery assay relative to control.

The structures appear in SMILES notation. In brackets after ≈: the same amount, converted by molar mass. A value given as a limit tells only on which side of the number the result lay.

One may read the MIC as the lowest concentration that inhibits growth of the organism. A high value points to a need for much substance. As to `CN[C@@H]1[C@H](O[C@H]2[C@H](O[C@H]3[C@H](O)[C@@H](O)[C@H](N=C(N)N)[C@@H](O)[C@@H]3N=C(N)N)O[C@@H](C)[C@]2(O)C=O)O[C@@H](CO)[C@H](O)[C@H]1O` [STREPTOMYCIN], the MIC is > 16 µM in test [1]; 0.98 µM (≈ 0.57 µg/mL) in test [2]; 0.21 µM (≈ 0.122 µg/mL) in test [3]; 0.13 µM (≈ 0.0756 µg/mL) in test [4]; 0.33 µM (≈ 0.192 µg/mL) in test [5].
Regarding `COc1ccc(Cn2ccc3c(-c4ccco4)nc(OC)nc32)cc1`, the MIC in test [1] came out at 0.09 µM (≈ 0.0302 µg/mL); in test [2], 0.1 µM (≈ 0.0335 µg/mL); in test [6] it was 87 µM (≈ 29.2 µg/mL); in test [3], 0.09 µM (≈ 0.0302 µg/mL); in test [4] it was 0.09 µM (≈ 0.0302 µg/mL); in test [5], 0.07 µM (≈ 0.0235 µg/mL).
A word on the inhibition: it is the relative decrease from the control value, in per cent. The low end stands for a response near the control, the high end for a response far below the control. `COc1ccc(Cn2ncc3c(-c4ccco4)ncnc32)cc1` displayed an inhibition at 128 µM in test [7] of 60%. In test [6], the MIC is > 128 µM.
In the case of `COc1ccc(Cn2ccc3c(-c4ccco4)nc(Cl)nc32)cc1`, the MIC in test [1] was 0.08 µM (≈ 0.0272 µg/mL); in test [2], 0.1 µM (≈ 0.034 µg/mL); in test [6] it was > 128 µM; in test [3], 0.1 µM (≈ 0.034 µg/mL); in test [4], 0.12 µM (≈ 0.0408 µg/mL); in test [5], 0.06 µM (≈ 0.0204 µg/mL). The compound further came in with an inhibition at 128 µM in test [7] of 88%.
As to `NNC(=O)c1ccncc1` [ISONIAZID], the MIC is 0.24 µM (≈ 0.0329 µg/mL) in test [1], 0.39 µM (≈ 0.0535 µg/mL) in test [2], 0.25 µM (≈ 0.0343 µg/mL) in test [3] and > 8 µM in test [4].
In the case of `COc1ccc(Cn2cnc3c(-c4ccco4)nc(Cl)nc32)cc1`, the MIC is 0.56 µM (≈ 0.191 µg/mL) in test [1]; 0.16 µM (≈ 0.0545 µg/mL) in test [2]; > 128 µM in test [6]; 0.15 µM (≈ 0.0511 µg/mL) in test [3]; 0.15 µM (≈ 0.0511 µg/mL) in test [4]; 0.47 µM (≈ 0.16 µg/mL) in test [5]. The inhibition at 128 µM in test [7] was 82%.
Take `COc1c(N2C[C@@H]3CCCN[C@@H]3C2)c(F)cc2c(=O)c(C(=O)O)cn(C3CC3)c12` [MOXIFLOXACIN]: the MIC in test [2] is 0.34 µM (≈ 0.136 µg/mL); in test [4], 0.3 µM (≈ 0.12 µg/mL).
On to `COc1ccc(Cn2nnc3c(-c4ccco4)ncnc32)cc1`, for which the inhibition at 128 µM in test [7] turned out to be 61%. In addition, the MIC in test [6] was > 128 µM.
As for `COc1ccc(Cn2ccc3c(-c4cccs4)ncnc32)cc1`, the MIC in test [1] worked out at 0.26 µM (≈ 0.0836 µg/mL); in test [2] it was 0.12 µM (≈ 0.0386 µg/mL); in test [6], 60 µM (≈ 19.3 µg/mL); in test [3], 0.13 µM (≈ 0.0418 µg/mL); in test [4] it was 0.14 µM (≈ 0.045 µg/mL); in test [5], 0.18 µM (≈ 0.0579 µg/mL).
Turning to `COc1ccc(Cn2ccc3c(-c4cccs4)nc(Cl)nc32)cc1`, the minimum inhibitory concentration (MIC) was 0.06 µM (≈ 0.0214 µg/mL) in test [1]; 0.08 µM (≈ 0.0285 µg/mL) in test [2]; 120 µM (≈ 42.7 µg/mL) in test [6]; 0.14 µM (≈ 0.0498 µg/mL) in test [3]; 0.09 µM (≈ 0.032 µg/mL) in test [4]; < 0.05 µM in test [5].
On to `COc1ccc(Cn2cnc3c(-c4ccco4)ncnc32)cc1`, for which the inhibition at 128 µM in test [7] was found to be 88%. The MIC in test [6] was > 128 µM.
As to `O=[N+]([O-])c1cn2c(n1)OC[C@@H](OCc1ccc(OC(F)(F)F)cc1)C2` [PRETOMANID], the minimum inhibitory concentration (MIC) in test [1] was 0.1 µM (≈ 0.0359 µg/mL); in test [2], 0.22 µM (≈ 0.079 µg/mL); in test [3], 0.17 µM (≈ 0.0611 µg/mL); in test [4], 0.07 µM (≈ 0.0251 µg/mL); in test [5], 0.54 µM (≈ 0.194 µg/mL).
Consider `COc1ccc(Cn2ccc3c(-c4ccco4)ncnc32)cc1`, for which the MIC is 0.18 µM (≈ 0.055 µg/mL) in test [1]; 0.1 µM (≈ 0.0305 µg/mL) in test [2]; > 128 µM in test [6]; 0.14 µM (≈ 0.0427 µg/mL) in test [3]; 0.13 µM (≈ 0.0397 µg/mL) in test [4]; 0.16 µM (≈ 0.0489 µg/mL) in test [5]. Also, 128 µM produced 82% inhibition in test [7].
`CO[C@H]1/C=C/O[C@@]2(C)Oc3c(C)c(O)c4c(O)c(c(/C=N/N5CCN(C)CC5)c(O)c4c3C2=O)NC(=O)/C(C)=C\C=C\[C@H](C)[C@H](O)[C@@H](C)[C@@H](O)[C@@H](C)[C@H](OC(C)=O)[C@@H]1C` [RIFAMPIN]: the MIC in test [1] is 0.04 µM (≈ 0.0329 µg/mL); in test [2], 0.02 µM (≈ 0.0165 µg/mL); in test [3], > 4 µM; in test [4] it was 0.02 µM (≈ 0.0165 µg/mL); in test [5] it was 0.02 µM (≈ 0.0165 µg/mL).

The values are drawn from ChEMBL document CHEMBL1250546, “Synthesis of non-purine analogs of 6-aryl-9-benzylpurines, and their antimycobacterial activities. Compounds modified in the imidazole ring” (Bioorg Med Chem, 2010).
